Measured values from ChEMBL document CHEMBL1125418, “Antimycobacterial activity of a series of pyrazinoic acid esters” (1992).
In brackets after ≈: the same amount, converted by molar mass.

Legend:
Assay type in all cases: functional
[1] = tested on: Mycobacterium tuberculosis; assay: In vitro activity against Mycobacterium strain ATCC 35828 (Mycobacterium tuberculosis)
Method in brief: (§1)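 Agar dilution in compartmented plates of Middlebrook 7H10 agar with 10% OADC, adjusted to pH 5.8 or pH 6.6. Twofold compound dilutions spanned 200–3.12 µg/mL. Plates were made 24–48 h ahead and held at 4 °C. MIC (µg/mL) was the lowest concentration giving 99% (2 log) growth inhibition.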

[2] = tested on: Mycobacterium tuberculosis; assay: In vitro activity against Mycobacterium strain BAK (Mycobacterium tuberculosis)
[3] = tested on: Mycobacterium tuberculosis; assay: In vitro activity against Mycobacterium strain BUR (Mycobacterium tuberculosis); method in brief: as §1
[4] = tested on: Mycobacterium tuberculosis; assay: In vitro activity against Mycobacterium. tuberculosis (strain type-BUR)at pH 5.8
[5] = tested on: Mycobacterium tuberculosis; assay: In vitro activity against Mycobacterium strain CES (Mycobacterium tuberculosis); method in brief: as §1
[6] = tested on: Mycobacterium tuberculosis; assay: In vitro activity against Mycobacterium strain DOL (Mycobacterium tuberculosis)
[7] = tested on: Mycobacterium tuberculosis; assay: In vitro activity against Mycobacterium strain DOU (Mycobacterium tuberculosis); method in brief: as §1
[8] = tested on: Mycobacterium tuberculosis; assay: In vitro activity against Mycobacterium. tuberculosis (strain type-ATCC 35828) at pH 6.6
Method in brief: (§2)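 Twofold serial dilutions (200–3.12 µg/mL) in 7H10 agar with 10% OADC enrichment at pH 6.6, in compartmented plates. Plates were stored at 4 °C and used within 24–48 h. A no-drug compartment served as control for each isolate. Plates were incubated for 4 weeks at 37 °C. MIC was the lowest concentration giving 99% (2 log) growth inhibition.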

[9] = tested on: Mycobacterium tuberculosis; assay: In vitro activity against Mycobacterium strain GLA (Mycobacterium tuberculosis)
Mycobacterium kansasii [10] = assay: In vitro activity against Mycobacterium. kansasii (strain type-SWK)at pH 5.8
Method in brief: (§3)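 Pyrazinamide-resistant isolate SWK tested on Middlebrook 7H10 agar plus 10% OADC adjusted to pH 5.8. Compartmented plates hold 2-fold dilutions from 200 to 3.12 µg/mL, prepared 24–48 h before use and kept at 4 °C, with a drug-free compartment. Incubation was 37 °C for 4 weeks. MIC is the lowest level causing 99% (2 log) growth inhibition.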

Mycobacterium kansasii [11] = assay: In vitro activity against Mycobacterium strain SWK (Mycobacterium kansasii)
Method in brief: (§4)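 Agar dilution MIC against pyrazinamide-resistant clinical isolates on Middlebrook 7H10 agar with 10% OADC at pH 5.8 or pH 6.6. Serial 2-fold dilutions span 200–3.12 µg/mL in compartmented plates made 24–48 h ahead and stored at 4 °C. Each isolate has a drug-free control. Plates were incubated at 37 °C for 4 weeks. MIC is the lowest concentration giving 99% (2 log) growth inhibition.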

Mycobacterium kansasii [12] = assay: In vitro activity against Mycobacterium. kansasii (strain type-SWK) pH 6.6
Method in brief: (§5)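 MIC for pyrazinamide-resistant isolate SWK by agar dilution in Middlebrook 7H10 with 10% OADC at pH 6.6. Serial 2-fold dilutions run 200–3.12 µg/mL in compartmented plates prepared 24–48 h in advance and stored at 4 °C. A drug-free control is included. Plates were held at 37 °C for 4 weeks. The endpoint is 99% (2 log) inhibition of growth.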

[13] = tested on: Mycobacterium tuberculosis; assay: (§6) In vitro activity against Mycobacterium. tuberculosis (strain type-H37Rv) at pH 6.6; method in brief: as §2
[14] = tested on: Mycobacterium tuberculosis; assay: In vitro activity against Mycobacterium. tuberculosis (strain type-H37Rv) at pH 5.8
[15] = tested on: Mycobacterium tuberculosis; assay: In vitro activity against Mycobacterium strain ING (Mycobacterium tuberculosis); method in brief: as §1
[16] = tested on: Mycobacterium tuberculosis; assay: In vitro activity against Mycobacterium strain LEL (Mycobacterium tuberculosis)
[17] = tested on: Mycobacterium tuberculosis; assay: In vitro activity against Mycobacterium strain MCQ (Mycobacterium tuberculosis); method in brief: as §1
[18] = tested on: Mycobacterium tuberculosis; assay: In vitro activity against Mycobacterium strain SMA (Mycobacterium tuberculosis)
[19] = tested on: Mycobacterium tuberculosis; assay: In vitro activity against Mycobacterium strain WOO (Mycobacterium tuberculosis); method in brief: as §1
[20] = tested on: Mycobacterium tuberculosis; assay: In vitro activity against Mycobacterium. tuberculosis (strain type-ATCC 35828)at pH 5.8
Method in brief: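 Middlebrook 7H10 agar plus 10% OADC at pH 5.8 in compartmented plates, with serial twofold dilutions from 200 to 3.12 µg/mL. Plates were prepared 24–48 h before use and stored at 4 °C. A drug-free compartment was included per isolate. Incubation was 37 °C for 4 weeks. MIC was the lowest level producing 99% (2 log) inhibition of growth.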

[21] = tested on: Mycobacterium tuberculosis; assay: In vitro activity against Mycobacterium strain DUB (Mycobacterium tuberculosis); details: Mycobacterium tuberculosis; read-out: MIC
Mycobacterium kansasii [22] = assay: In vitro activity against Mycobacterium strain SCH (Mycobacterium kansasii); method in brief: as §4
[23] = tested on: Mycobacterium tuberculosis; assay: In vitro activity against Mycobacterium. tuberculosis (strain type-BUR)at pH 6.6; method in brief: as §2
[24] = tested on: Mycobacterium tuberculosis; assay: In vitro activity against Mycobacterium. tuberculosis (strain type-ATCC 35828)at pH 6.6; method in brief: as §2
Mycobacterium kansasii [25] = assay: In vitro activity against Mycobacterium. kansasii (strain type-SWK)at pH 6.6; method in brief: as §5
[26] = tested on: Mycobacterium tuberculosis; assay: as §6; remark: listed apart in the source
Mycobacterium kansasii [27] = assay: In vitro activity against Mycobacterium. kansasii (strain type-SWK).at pH 5.8; method in brief: as §3
Mycobacterium kansasii [28] = assay: In vitro activity against Mycobacterium. kansasii (strain type-SWK).at pH 6.6; method in brief: as §5
[29] = Mycobacterium tuberculosis, read-out: MIC

SMILES | MIC [1] [µg/mL] | MIC [2, 29] [µg/mL] | MIC [3] [µg/mL] | MIC [4, 29] [µg/mL] | MIC [5] [µg/mL] | MIC [7] [µg/mL] | MIC (Mycobacterium kansasii [10]) [µg/mL] | MIC (Mycobacterium kansasii [11]) [µg/mL] | MIC [14, 29] [µg/mL] | MIC [15] [µg/mL] | MIC [16] [µg/mL] | MIC [17] [µg/mL] | MIC [19] [µg/mL] | MIC [20] [µg/mL] | MIC [21] [µg/mL] | MIC (Mycobacterium kansasii [22]) [µg/mL] | MIC [6, 29] [µg/mL] | MIC [24] [µg/mL] | MIC [9] [µg/mL] | MIC [26] [µg/mL] | other results
O=C(OCC(F)(F)F)c1cnccn1 | 25 (≈ 121 µM) | 25 (≈ 121 µM) | 25 (≈ 121 µM) | 25 (≈ 121 µM) | 12.5 (≈ 60.6 µM) | 100 (≈ 485 µM) | 100 (≈ 485 µM) | 200 (≈ 970 µM) | 25 (≈ 121 µM) | 25 (≈ 121 µM) | 50 (≈ 243 µM) | 25 (≈ 121 µM) | 25 (≈ 121 µM) | 25 (≈ 121 µM) | 25 (≈ 121 µM) | 25 (≈ 121 µM) |  |  |  |  | MIC [6]: 25 µg/mL (≈ 121 µM); MIC [8]: > 200 µg/mL; MIC [9, 29]: 12.5 µg/mL (≈ 60.6 µM); MIC (Mycobacterium kansasii [12]): > 200 µg/mL; MIC [13]: 100 µg/mL (≈ 485 µM); MIC [18]: 25 µg/mL (≈ 121 µM)
Cc1ccc(OC(=O)c2cnccn2)cc1 | 12.5 (≈ 58.4 µM) |  | 12.5 (≈ 58.4 µM) |  | 12.5 (≈ 58.4 µM) | 12.5 (≈ 58.4 µM) | 12.5 (≈ 58.4 µM) | 12.5 (≈ 58.4 µM) |  | 25 (≈ 117 µM) | 12.5 (≈ 58.4 µM) | 6.25 (≈ 29.2 µM) | 25 (≈ 117 µM) | 12.5 (≈ 58.4 µM) | 25 (≈ 117 µM) | 12.5 (≈ 58.4 µM) | 6.25 (≈ 29.2 µM) | 200 (≈ 934 µM) | 6.25 (≈ 29.2 µM) | 25 (≈ 117 µM) | MIC [2]: 12.5 µg/mL (≈ 58.4 µM); MIC [4]: 12.5 µg/mL (≈ 58.4 µM); MIC [23]: 100 µg/mL (≈ 467 µM); MIC (Mycobacterium kansasii [25]): 200 µg/mL (≈ 934 µM); MIC [14]: 12.5 µg/mL (≈ 58.4 µM); MIC [18, 29]: 25 µg/mL (≈ 117 µM)
O=C(Oc1ccc([N+](=O)[O-])cc1)c1cnccn1 |  |  |  | 12.5 (≈ 51 µM) |  |  |  |  | 12.5 (≈ 51 µM) |  |  |  |  | 25 (≈ 102 µM) |  |  |  | 200 (≈ 816 µM) |  |  | MIC (Mycobacterium kansasii [27]): 25 µg/mL (≈ 102 µM); MIC (Mycobacterium kansasii [28]): 200 µg/mL (≈ 816 µM); MIC [26, 29]: 50 µg/mL (≈ 204 µM)
CCCOC(=O)c1cnccn1 | 6.25 (≈ 37.6 µM) | < 3.12 | < 3.12 | < 3.12 | < 3.12 | < 3.12 |  | 6.25 (≈ 37.6 µM) | < 3.12 | < 3.12 |  | < 3.12 |  | 6.25 (≈ 37.6 µM) | < 3.12 | 12.5 (≈ 75.2 µM) | < 3.12 | 25 (≈ 150 µM) | 6.25 (≈ 37.6 µM) | 25 (≈ 150 µM) | MIC (Mycobacterium kansasii [27]): < 3.12 µg/mL; MIC (Mycobacterium kansasii [28]): 12.5 µg/mL (≈ 75.2 µM); MIC [16, 29]: 6.25 µg/mL (≈ 37.6 µM); MIC [18, 29]: < 3.12 µg/mL
